# Experimental data from different studies.
# Compare with care: the assays were run in different laboratories.
# Observed: microbial growth
Structure (SMILES),organism,test,system,setting,MIC
CCCCCCC/C=C/C(=O)N1C(=O)/C(=C(\O)c2ccc(OCOCCOC)cc2)C(=O)C1CC(C)C (stereo not shown),Proteus vulgaris,,ATCC33420,,> 200 µg/mL
C/C(=C\c1ccc(O)cc1)C(=O)Nc1ccc(C(=O)N[C@@H](CC(N)=O)C(=O)Nc2ccc(C(=O)Nc3ccc(C(=O)Nc4ccc(C(=O)O)cc4)c(O)c3OC(C)C)cc2)cc1,Proteus vulgaris,,DSM2140,,0.125 µg/mL
O=C(Nc1ccc2c(c1)OC(F)(F)O2)Nc1ccc(Cl)c(C(F)(F)F)c1,Listeria monocytogenes,,,,0.3 µM
CCCCCCC/C=C/C(=O)N1C(=O)/C(=C(/C)O)C(=O)C1CCCCN (stereo not shown),Proteus vulgaris,,ATCC33420,,> 200 µg/mL
CCCCCCCCCCCCS(=O)(=O)C[C@@H]1O[C@@H](O[C@@H]2[C@@H](O)[C@H](O[C@@H]3O[C@@H](CN)[C@H](O)[C@@H](O)[C@@H]3N)[C@@H](N)C[C@H]2N)[C@@H](O)[C@H](N)[C@H]1O,Listeria monocytogenes,,ATCC19115,,4 to 8 µg/mL
CCCCCCC/C=C/C(=O)N1C(=O)/C(=C(\O)CCCC)C(=O)C1CC(C)C (stereo not shown),Proteus vulgaris,,ATCC33420,,> 200 µg/mL
O=C(O)c1cn(C2CC2)c2cc(N3CCNCC3)c(F)cc2c1=O,Proteus vulgaris,,DSM2140,,≤ 0.03 µg/mL
CCCCCCC/C=C/C(=O)N1C(=O)/C(=C(/C)O)C(=O)C1CCC(=O)O (stereo not shown),Proteus vulgaris,,ATCC33420,,> 200 µg/mL
CCCCCCCCCCCCCCS(=O)(=O)C[C@@H]1O[C@@H](O[C@@H]2[C@@H](O)[C@H](O[C@@H]3O[C@@H](CN)[C@H](O)[C@@H](O)[C@@H]3N)[C@@H](N)C[C@H]2N)[C@@H](O)[C@H](N)[C@H]1O,Listeria monocytogenes,,ATCC19115,,2 to 4 µg/mL
CC(C)Oc1c(NC(=O)c2ccc(NC(=O)[C@H](CC(N)=O)NC(=O)c3ccc(NC(=O)c4ccc(C#N)s4)cc3)cc2)ccc(C(=O)Nc2ccc(C(=O)O)cc2)c1O,Proteus vulgaris,,DSM2140,,0.06 µg/mL
O=C(Cc1ccc(O)c(O)c1)NCCCCCCCC[P+](c1ccccc1)(c1ccccc1)c1ccccc1.[Br-],Cryptococcus neoformans,broth dilution,ATCC208821,24 h,> 32 µg/mL
CC(C)Oc1c(NC(=O)c2ccc(NC(=O)c3ccc(NC(=O)[C@H](CC(N)=O)NC(=O)c4ccc(NC(=O)c5ccc(C#N)s5)cc4)cc3)c(OC(C)C)c2O)ccc(C(=O)O)c1O,Proteus vulgaris,,DSM2140,,1 µg/mL
O=C(CCCCCCCC[P+](c1ccccc1)(c1ccccc1)c1ccccc1)Nc1ccc(O)c(O)c1.[Br-],Cryptococcus neoformans,broth dilution,ATCC208821,24 h,> 32 µg/mL
